“Also recorded” adds a separate entry of the source.
Tests used:
CBP/β-catenin = conditions: cited from earlier work
[1] = tested on: patients with liver cirrhosis induced by hepatitis B or C virus; conditions: cited from earlier work
[2] = tested on: liver fibrosis in patients with advanced PBC; assay: Paired liver biopsy histology; format: in vivo, human
Procedure, shortened: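 Paired liver biopsies were taken at screening (baseline) and within 2 weeks of the final dose of the 12-cycle iv regimen (280 or 380 mg/m2/4 hours, twice weekly). Sections were stained with Masson's trichrome, H&E and Sirius red. Three independent central pathologists scored the slides blinded, using Knodell and Ishak modified HAI for grade and fibrosis stage. Analysis was descriptive.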

[3] = tested on: cholestatic liver fibrosis models; conditions: cited from earlier work
[4] = tested on: patients with advanced PBC; assay: Serum liver function parameters during OP-724 administration; format: in vivo, human
[5] = tested on: patients with advanced PBC; assay: Liver stiffness; format: in vivo, human
Procedure, shortened: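 Patients aged 20–74 years with PBC and Scheuer stage III or higher fibrosis on screening biopsy received iv OP-724 at 280 or 380 mg/m2 over 4 hours, twice weekly for 12 cycles. Liver stiffness was measured by FibroScan, and the Child-Pugh score, MELD score and Enhanced Liver Fibrosis score were determined. Prespecified change was from baseline to 12 weeks. Analysis was descriptive, mean±SD, with no statistical testing.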

[6] = patient P101-01, 12 weeks, baseline 6
[7] = patient P101-02, 12 weeks, baseline 2
[8] = patient P101-02, 12 weeks, baseline 6
[9] = patient P101-04, 12 weeks, baseline 1
[10] = patient P101-07, 12 weeks, baseline 2
[11] = patient P101-07, 12 weeks, baseline 3
[12] = patient P101-08, 12 weeks, baseline 3
[13] = before and after administration
[14] = patient P101-07, 12 weeks, baseline 5
[15] = patient P101-08, 12 weeks, baseline 6

C[C@H]1[C@H]2N(C(=O)CN(C)N2C(=O)NCc2ccccc2)[C@@H](Cc2ccc(OP(=O)(O)O)cc2)C(=O)N1Cc1cccc2cccnc12 [OP-724]
inhibition of the interaction between CBP and β-catenin (CBP/β-catenin): selectively inhibits
liver dysfunction reported as SAE ([1]; one patient at level 3 (380 mg/m^2/4 hours), PRI-724-2101 study ref 25): severe liver dysfunction
harmful effects in humans ([1]; phase 1 or 1/2a clinical trials ref 24 25): does not have harmful effects in humans
albumin level ([1]; previous clinical trials ref 24 25): increase in the albumin level
patients with a decrease in the fibrosis stage by 1 or more ([2]; paired biopsies, baseline vs 12 weeks, 2/5 patients): 40%
patients with a decrease (improvement) in the mHAI score ([2]; paired biopsies, baseline vs 12 weeks, 3/5 patients): 60%
patients with a decrease in the CPA ([2]; paired biopsies, baseline vs 12 weeks, three of five patients): 60%
Modified HAI score: Confluent necrosis ([2]; patient P101-01, 12 weeks, baseline 0): 0
Modified HAI score: Lobular inflammation ([2]; patient P101-01, 12 weeks, baseline 1): 1
Modified HAI score: Interface hepatitis ([2]; patient P101-01, 12 weeks, baseline 2): 2
Modified HAI score: Portal inflammation ([2]; patient P101-01, 12 weeks, baseline 3): 3
Modified HAI score: Stage ([2]; patient P101-01, 12 weeks, baseline 4): 3
Modified HAI score: HAI score [2, 6]: 6
Collagen proportional area, Sirius red positive area ([2]; patient P101-01, 12 weeks, baseline 7.8010627): 2.739%
Modified HAI score: Confluent necrosis ([2]; patient P101-02, 12 weeks, baseline 0): 0
Modified HAI score: Interface hepatitis [2, 7]: 1
Modified HAI score: Lobular inflammation [2, 7]: 1
Modified HAI score: Portal inflammation [2, 7]: 1
Collagen proportional area, Sirius red positive area ([2]; patient P101-02, 12 weeks, baseline 4.9477138): 3.714%
Modified HAI score: Stage ([2]; patient P101-02, 12 weeks, baseline 5): 5
Modified HAI score: HAI score [2, 8]: 3
Modified HAI score: Confluent necrosis ([2]; patient P101-04, 12 weeks, baseline 0): 1
Modified HAI score: Lobular inflammation [2, 9]: 2
Modified HAI score: Portal inflammation [2, 9]: 3
Modified HAI score: Interface hepatitis ([2]; patient P101-04, 12 weeks, baseline 2): 3
Modified HAI score: Stage ([2]; patient P101-04, 12 weeks, baseline 3): 5
Modified HAI score: HAI score ([2]; patient P101-04, 12 weeks, baseline 4): 9
Collagen proportional area, Sirius red positive area ([2]; patient P101-04, 12 weeks, baseline 6.8891091): 7.584%
Modified HAI score: Confluent necrosis [2, 10]: 0
Modified HAI score: Interface hepatitis [2, 10]: 2
Modified HAI score: Lobular inflammation [2, 11]: 2
Modified HAI score: Portal inflammation [2, 11]: 2
Modified HAI score: Stage [2, 11]: 3
Collagen proportional area, Sirius red positive area ([2]; patient P101-07, 12 weeks, baseline 3.8731926): 3.646%
Modified HAI score: HAI score ([2]; patient P101-07, 12 weeks, baseline 10): 6
Modified HAI score: Confluent necrosis [2, 12]: 0
Modified HAI score: Lobular inflammation [2, 12]: 3
Modified HAI score: Portal inflammation [2, 12]: 2
Modified HAI score: Interface hepatitis ([2]; patient P101-08, 12 weeks, baseline 4): 1
Modified HAI score: Stage ([2]; patient P101-08, 12 weeks, baseline 5): 2
Collagen proportional area, Sirius red positive area ([2]; patient P101-08, 12 weeks, baseline 7.7587483): 3.484%
Modified HAI score: HAI score ([2]; patient P101-08, 12 weeks, baseline 13): 6
septal thickness in liver parenchyma, Masson's trichrome staining ([2]; patients P101-01 and P101-08, after OP-724 administration): reduction in septal thickness
antifibrotic effect [3]: exerts an antifibrotic effect
serum ALP and GGT levels ([4]; 5, 9, 12 and 16 weeks vs baseline): did not show a tendency to decrease
patients whose abnormally high baseline total bile acid values decreased ([4]; 12 weeks, of five patients with baseline and 12-week data): four
serum total bile acid level ([4]; during OP-724 administration, no significant difference): downward trend; also recorded: tendency to decrease
increase in the albumin level ([4]; this study): this tendency was not observed
change in mean CP score ([5]; 12 weeks after administration): no changes
change in mean MELD score ([5]; 12 weeks after administration): no changes
change in Enhanced Liver Fibrosis score [5, 13]: no significant change
change in liver stiffness by FibroScan [5, 13]: no significant change
ELF score ([5]; patient P101-01, 12 weeks, baseline 1.2): 0.9
Child-Pugh score [5, 6]: 7
FibroScan ([5]; patient P101-01, 12 weeks, baseline 9.1): 8.9 kPa
MELD score ([5]; patient P101-01, 12 weeks, baseline 15): 15
ELF score ([5]; patient P101-02, 12 weeks, baseline 0.78): 0.24
MELD score [5, 7]: 2
Child-Pugh score [5, 8]: 6
FibroScan ([5]; patient P101-02, 12 weeks, baseline 40.3): 33.8 kPa
ELF score ([5]; patient P101-04, 12 weeks, baseline 2.46): 3.16
MELD score ([5]; patient P101-04, 12 weeks, baseline 6): 8
Child-Pugh score ([5]; patient P101-04, 12 weeks, baseline 7): 7
FibroScan ([5]; patient P101-04, 12 weeks, baseline 26.3): 23.6 kPa
Child-Pugh score [5, 14]: 5
MELD score [5, 14]: 5
FibroScan ([5]; patient P101-07, 12 weeks, baseline 11.6): 9.2 kPa
ELF score ([5]; patient P101-07, 12 weeks, baseline −0.1): −0.07
ELF score ([5]; patient P101-08, 12 weeks, baseline 0.96): 1.48
Child-Pugh score [5, 15]: 6
MELD score [5, 15]: 6
FibroScan ([5]; patient P101-08, 12 weeks, baseline 22.3): 36.3 kPa
